The results in this text go back to ChEMBL document CHEMBL1681705, “Optimisation of ITK inhibitors through successive iterative design cycles” (Bioorg Med Chem Lett, 2011).

For data set [1], the system named is Mus musculus. The experiment in a line: Antiinflammatory activity in BALB/c mouse assessed as inhibition of monoclonal anti-CD3-induced IL-2 production at 10 mg/kg, po administered 1 hr before monoclonal anti-CD3 challenge measured after 2 hrs by ELISA relative to control. In kind it is functional. In short, it runs like this: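 Female BALB/c mice (~20 g) dosed orally at 10 mg/kg, 1 h before iv anti-CD3 monoclonal antibody (clone 145-2C11, 10 µg/kg). Vehicle (saline) plus antibody group served as positive control. Plasma IL-2 determined from heart-puncture blood 2 h after stimulation, under anaesthesia. Inhibition expressed relative to vehicle; n = 8 mice/group.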
In general terms: An ELISA detects its analyte on a solid surface through an enzyme-linked reagent.

The nature of data set [2]: Solubility of the compound. It is filed as physicochemical.
The target of data set [3] is T1, Interleukin-1 receptor-associated kinase 4 (Homo sapiens) (UniProt Q9NWZ3).
T1 sequence (whole entry): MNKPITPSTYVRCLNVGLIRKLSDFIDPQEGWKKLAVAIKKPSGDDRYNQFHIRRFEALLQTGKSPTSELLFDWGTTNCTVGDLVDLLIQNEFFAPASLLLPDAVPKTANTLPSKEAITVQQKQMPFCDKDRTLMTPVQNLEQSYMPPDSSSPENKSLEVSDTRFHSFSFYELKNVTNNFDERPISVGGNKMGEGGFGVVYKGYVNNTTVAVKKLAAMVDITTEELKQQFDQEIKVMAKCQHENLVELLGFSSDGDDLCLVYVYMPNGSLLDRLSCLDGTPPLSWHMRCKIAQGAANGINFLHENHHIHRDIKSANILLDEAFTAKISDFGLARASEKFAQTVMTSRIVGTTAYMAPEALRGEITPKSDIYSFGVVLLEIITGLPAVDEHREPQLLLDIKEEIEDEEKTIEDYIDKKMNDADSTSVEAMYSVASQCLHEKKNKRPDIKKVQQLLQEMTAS
The data set is described as follows: Inhibition of IRAK4 at 1 uM. The method, boiled down:
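Single-point profiling in a panel of 108 kinases. Each selected inhibitor was tested at two concentrations, 0.1 and 1.0 micromolar. Values are reported as inhibition at each concentration.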

Data set [4] addresses MAP kinase-interacting serine/threonine-protein kinase 2 (Homo sapiens) (UniProt Q9HBH9). The experiment in a line: Inhibition of Mnk2 at 1 uM; values are per cent of control.
Data set [5] deals with Tyrosine-protein kinase CSK (Homo sapiens) (UniProt P41240). The experiment in a line: Inhibition of CSK at 0.1 uM; values are per cent of control.
The target of data set [6] is Hepatocyte growth factor receptor (Homo sapiens) (UniProt P08581). The data set is described as follows: Inhibition of Met at 0.1 uM; values are per cent of control.
Data set [7] addresses Serine/threonine-protein kinase SIK1 (Homo sapiens) (UniProt P57059). The data set is described as follows: Inhibition of SIK at 0.1 uM; values are per cent of control.
In data set [8] the target is Fibroblast growth factor receptor 1 (Homo sapiens) (UniProt P11362). The data set is described as follows: Inhibition of FGFR1 at 1 uM; values are per cent of control.
Data set [9] deals with Ephrin type-A receptor 5 (Homo sapiens) (UniProt P54756). The data set is described as follows: Inhibition of EphA5 at 0.1 uM; values are per cent of control.
For data set [10], the target named is Cyclin-dependent kinase 5/CDK5 activator 1 (Homo sapiens) (UniProt Q00535+Q15078). The data set is described as follows: Inhibition of CDK5/p35 at 1 uM; values are per cent of control.
Data set [11] has as its target RAC-alpha serine/threonine-protein kinase (Homo sapiens) (UniProt P31749). The data set is described as follows: Inhibition of PKBalpha at 1 uM; values are per cent of control.
Data set [12] has as its system Mus musculus. The experiment in a line: Antiinflammatory activity in iv dosed BALB/c mouse assessed as inhibition of monoclonal anti-CD3-induced IL-2 production administered 10 min before monoclonal anti-CD3 challenge measured after 2 hrs by ELISA.
The subject of data set [13] is Mus musculus. The experiment in a line: Antiinflammatory activity in BALB/c mouse assessed as inhibition of monoclonal anti-CD3-induced IL-2 production at 10 mg/kg, iv administered 10 min before monoclonal anti-CD3 challenge measured after 2 hrs by ELISA. The note with it: BLD = below limit of detection.
Data set [14] can be described thus: Inhibition of ROCK1 at 1 uM.
Data set [15] has as its target Serine/threonine-protein kinase PAK 2 (Homo sapiens) (UniProt Q13177). The data set is described as follows: Inhibition of PAK2 at 0.1 uM; values are per cent of control.
Data set [16] has as its target T2, Ephrin type-B receptor 3 (Homo sapiens) (UniProt P54753).
T2 sequence (whole entry): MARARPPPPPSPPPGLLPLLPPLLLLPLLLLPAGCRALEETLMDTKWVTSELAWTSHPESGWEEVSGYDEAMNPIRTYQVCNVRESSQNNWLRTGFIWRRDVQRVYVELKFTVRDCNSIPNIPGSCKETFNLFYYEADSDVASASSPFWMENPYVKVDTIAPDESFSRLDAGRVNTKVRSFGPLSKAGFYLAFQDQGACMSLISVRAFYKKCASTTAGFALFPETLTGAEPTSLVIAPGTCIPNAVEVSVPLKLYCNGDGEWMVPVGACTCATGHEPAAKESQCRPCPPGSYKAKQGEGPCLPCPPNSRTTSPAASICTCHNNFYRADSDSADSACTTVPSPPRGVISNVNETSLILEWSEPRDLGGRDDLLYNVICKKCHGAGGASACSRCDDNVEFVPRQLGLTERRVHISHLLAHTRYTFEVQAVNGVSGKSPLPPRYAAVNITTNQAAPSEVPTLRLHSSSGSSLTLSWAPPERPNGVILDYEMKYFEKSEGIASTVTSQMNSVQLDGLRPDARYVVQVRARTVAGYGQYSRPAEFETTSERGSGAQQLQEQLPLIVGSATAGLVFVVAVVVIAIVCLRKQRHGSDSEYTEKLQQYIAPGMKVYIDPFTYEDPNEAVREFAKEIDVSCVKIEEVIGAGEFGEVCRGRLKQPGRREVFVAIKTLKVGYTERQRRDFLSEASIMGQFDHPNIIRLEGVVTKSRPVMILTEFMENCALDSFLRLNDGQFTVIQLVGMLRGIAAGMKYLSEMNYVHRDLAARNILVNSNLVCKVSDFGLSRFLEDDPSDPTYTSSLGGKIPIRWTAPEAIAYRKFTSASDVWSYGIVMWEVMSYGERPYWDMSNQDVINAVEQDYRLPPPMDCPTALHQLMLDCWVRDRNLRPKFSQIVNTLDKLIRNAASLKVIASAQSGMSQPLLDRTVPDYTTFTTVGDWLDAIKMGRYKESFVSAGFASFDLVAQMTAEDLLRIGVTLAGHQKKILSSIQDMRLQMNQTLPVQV
The data set is described as follows: Inhibition of EphB3 at 0.1 uM; values are per cent of control.

Hepatocyte growth factor receptor (Homo sapiens), sequence (P08581 whole entry): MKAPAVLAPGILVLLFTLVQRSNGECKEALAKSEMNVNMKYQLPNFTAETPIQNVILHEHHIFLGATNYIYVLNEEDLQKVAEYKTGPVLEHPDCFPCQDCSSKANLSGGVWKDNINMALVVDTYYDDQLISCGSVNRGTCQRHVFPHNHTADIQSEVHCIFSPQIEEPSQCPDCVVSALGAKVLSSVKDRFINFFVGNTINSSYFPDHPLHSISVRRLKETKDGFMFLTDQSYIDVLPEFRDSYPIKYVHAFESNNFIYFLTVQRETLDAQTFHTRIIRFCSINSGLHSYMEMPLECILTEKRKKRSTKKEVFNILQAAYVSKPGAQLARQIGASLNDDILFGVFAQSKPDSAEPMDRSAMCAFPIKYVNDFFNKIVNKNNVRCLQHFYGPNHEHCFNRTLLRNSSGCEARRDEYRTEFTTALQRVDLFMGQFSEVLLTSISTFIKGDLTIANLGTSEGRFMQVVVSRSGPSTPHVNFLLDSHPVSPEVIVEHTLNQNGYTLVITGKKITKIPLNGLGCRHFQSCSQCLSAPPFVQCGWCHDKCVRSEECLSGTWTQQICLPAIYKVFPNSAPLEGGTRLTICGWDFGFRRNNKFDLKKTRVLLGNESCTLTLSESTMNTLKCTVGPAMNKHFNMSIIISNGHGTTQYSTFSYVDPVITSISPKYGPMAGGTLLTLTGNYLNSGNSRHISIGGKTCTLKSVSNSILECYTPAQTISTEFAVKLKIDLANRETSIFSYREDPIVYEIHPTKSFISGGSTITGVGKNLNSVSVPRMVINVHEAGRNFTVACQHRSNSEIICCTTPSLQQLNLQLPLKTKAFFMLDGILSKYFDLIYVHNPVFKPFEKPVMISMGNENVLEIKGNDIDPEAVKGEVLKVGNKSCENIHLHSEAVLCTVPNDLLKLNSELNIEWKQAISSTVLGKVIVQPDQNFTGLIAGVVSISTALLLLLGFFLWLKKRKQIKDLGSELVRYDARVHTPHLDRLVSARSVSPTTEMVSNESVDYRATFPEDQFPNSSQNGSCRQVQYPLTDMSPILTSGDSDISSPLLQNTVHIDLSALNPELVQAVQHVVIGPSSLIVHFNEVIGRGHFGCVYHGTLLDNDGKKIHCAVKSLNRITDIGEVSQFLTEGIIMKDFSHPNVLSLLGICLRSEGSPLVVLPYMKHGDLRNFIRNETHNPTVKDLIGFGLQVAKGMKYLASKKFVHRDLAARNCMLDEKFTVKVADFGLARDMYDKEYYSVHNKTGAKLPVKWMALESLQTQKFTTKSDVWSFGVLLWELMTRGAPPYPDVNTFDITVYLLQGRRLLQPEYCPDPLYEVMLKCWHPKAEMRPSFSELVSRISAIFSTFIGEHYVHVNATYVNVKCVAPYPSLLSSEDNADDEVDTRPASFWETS
MAP kinase-interacting serine/threonine-protein kinase 2 (Homo sapiens), sequence (Q9HBH9 whole entry, looked up): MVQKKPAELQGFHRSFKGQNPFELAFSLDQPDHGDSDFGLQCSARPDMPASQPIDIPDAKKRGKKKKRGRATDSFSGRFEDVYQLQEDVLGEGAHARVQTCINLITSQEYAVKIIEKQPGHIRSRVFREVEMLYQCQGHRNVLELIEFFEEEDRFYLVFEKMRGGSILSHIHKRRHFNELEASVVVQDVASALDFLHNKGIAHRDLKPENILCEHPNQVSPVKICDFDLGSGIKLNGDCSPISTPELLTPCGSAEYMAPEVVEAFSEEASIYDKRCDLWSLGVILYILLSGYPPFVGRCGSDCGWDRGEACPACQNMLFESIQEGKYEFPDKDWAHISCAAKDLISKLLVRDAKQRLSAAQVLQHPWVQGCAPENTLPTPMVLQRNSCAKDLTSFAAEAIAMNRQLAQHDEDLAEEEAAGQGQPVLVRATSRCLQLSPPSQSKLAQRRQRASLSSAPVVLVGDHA
Serine/threonine-protein kinase SIK1 (Homo sapiens), sequence (P57059 whole entry): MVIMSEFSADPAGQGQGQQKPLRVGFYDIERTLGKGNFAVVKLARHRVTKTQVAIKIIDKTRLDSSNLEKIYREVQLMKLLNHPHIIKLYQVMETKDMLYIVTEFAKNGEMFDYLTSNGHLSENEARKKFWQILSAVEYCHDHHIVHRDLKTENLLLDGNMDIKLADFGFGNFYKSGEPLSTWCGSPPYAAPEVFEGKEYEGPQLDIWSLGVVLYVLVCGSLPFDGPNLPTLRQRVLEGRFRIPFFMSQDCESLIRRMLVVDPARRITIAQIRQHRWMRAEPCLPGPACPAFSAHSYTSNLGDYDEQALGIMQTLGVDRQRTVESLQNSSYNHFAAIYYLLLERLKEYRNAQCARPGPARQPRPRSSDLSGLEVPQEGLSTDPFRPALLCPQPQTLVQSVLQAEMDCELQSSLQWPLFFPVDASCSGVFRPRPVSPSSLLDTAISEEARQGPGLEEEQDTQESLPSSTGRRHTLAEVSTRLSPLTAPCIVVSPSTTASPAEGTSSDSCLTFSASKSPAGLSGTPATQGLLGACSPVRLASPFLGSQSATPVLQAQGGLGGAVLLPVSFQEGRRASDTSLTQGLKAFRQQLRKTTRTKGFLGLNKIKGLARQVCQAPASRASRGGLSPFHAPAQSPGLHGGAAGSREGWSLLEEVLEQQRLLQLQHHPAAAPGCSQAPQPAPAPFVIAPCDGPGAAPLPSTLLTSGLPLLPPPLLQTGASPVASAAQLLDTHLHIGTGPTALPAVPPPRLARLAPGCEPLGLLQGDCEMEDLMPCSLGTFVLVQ
Cyclin-dependent kinase 5/CDK5 activator 1 (Homo sapiens), sequence (Q00535 whole entry): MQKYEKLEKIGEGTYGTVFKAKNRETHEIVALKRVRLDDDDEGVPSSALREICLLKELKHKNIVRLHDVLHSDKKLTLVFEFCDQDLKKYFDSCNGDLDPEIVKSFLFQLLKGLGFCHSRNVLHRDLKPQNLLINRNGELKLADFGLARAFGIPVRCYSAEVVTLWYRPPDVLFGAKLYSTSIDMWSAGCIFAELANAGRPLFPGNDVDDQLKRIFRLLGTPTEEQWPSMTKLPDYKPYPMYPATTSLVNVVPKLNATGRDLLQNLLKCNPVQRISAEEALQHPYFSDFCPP
Cyclin-dependent kinase 5/CDK5 activator 1 (Homo sapiens), sequence (Q15078 99-307 partner limits assumed): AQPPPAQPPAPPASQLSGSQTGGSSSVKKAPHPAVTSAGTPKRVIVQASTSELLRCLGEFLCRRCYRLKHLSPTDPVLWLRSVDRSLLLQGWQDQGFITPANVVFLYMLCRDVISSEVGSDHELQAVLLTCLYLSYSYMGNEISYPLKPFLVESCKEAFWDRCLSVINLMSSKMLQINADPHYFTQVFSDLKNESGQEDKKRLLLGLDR
RAC-alpha serine/threonine-protein kinase (Homo sapiens), sequence (P31749 whole entry): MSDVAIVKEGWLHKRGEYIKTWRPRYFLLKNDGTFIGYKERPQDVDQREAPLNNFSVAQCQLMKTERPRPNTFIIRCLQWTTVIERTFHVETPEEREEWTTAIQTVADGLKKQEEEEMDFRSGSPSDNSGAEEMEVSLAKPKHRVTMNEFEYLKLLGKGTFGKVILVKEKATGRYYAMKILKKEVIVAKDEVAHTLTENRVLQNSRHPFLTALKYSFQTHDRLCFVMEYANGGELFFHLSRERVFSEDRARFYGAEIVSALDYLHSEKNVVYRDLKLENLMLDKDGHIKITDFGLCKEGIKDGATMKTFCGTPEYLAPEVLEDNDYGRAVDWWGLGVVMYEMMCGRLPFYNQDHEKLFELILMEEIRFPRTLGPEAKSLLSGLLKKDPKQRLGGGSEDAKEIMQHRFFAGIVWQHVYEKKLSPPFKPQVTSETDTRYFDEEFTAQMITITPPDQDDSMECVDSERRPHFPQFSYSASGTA
Ephrin type-A receptor 5 (Homo sapiens), sequence (P54756 whole entry): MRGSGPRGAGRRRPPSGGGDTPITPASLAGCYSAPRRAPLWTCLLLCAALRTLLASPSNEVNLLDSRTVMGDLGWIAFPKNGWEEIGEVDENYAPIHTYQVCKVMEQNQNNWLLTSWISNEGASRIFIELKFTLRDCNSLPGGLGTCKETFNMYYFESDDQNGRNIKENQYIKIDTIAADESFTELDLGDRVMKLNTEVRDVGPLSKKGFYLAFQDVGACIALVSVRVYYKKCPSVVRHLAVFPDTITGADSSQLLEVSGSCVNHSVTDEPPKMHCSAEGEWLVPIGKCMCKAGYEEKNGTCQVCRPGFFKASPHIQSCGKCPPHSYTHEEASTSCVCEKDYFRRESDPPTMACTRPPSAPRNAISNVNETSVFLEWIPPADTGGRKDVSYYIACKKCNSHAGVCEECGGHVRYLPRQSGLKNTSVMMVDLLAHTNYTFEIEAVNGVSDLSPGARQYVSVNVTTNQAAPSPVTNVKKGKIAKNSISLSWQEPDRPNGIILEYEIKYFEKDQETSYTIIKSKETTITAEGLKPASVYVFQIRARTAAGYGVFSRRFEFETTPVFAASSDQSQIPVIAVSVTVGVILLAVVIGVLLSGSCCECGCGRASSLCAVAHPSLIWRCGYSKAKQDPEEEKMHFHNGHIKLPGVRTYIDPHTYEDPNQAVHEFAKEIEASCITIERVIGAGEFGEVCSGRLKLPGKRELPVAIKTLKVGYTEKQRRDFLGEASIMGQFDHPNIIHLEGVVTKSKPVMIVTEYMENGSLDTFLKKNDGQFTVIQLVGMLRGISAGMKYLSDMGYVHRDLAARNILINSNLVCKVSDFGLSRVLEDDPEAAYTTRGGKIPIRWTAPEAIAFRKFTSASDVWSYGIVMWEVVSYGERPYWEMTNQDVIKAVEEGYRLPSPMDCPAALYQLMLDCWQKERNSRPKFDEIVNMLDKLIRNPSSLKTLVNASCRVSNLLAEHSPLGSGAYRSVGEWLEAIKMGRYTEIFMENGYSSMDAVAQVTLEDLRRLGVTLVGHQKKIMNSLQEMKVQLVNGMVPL

As a reminder, the inhibition in vivo is the change of the read-out against control, counted positive when it falls. One may read the inhibition as the change of the read-out against control, counted positive when it falls. Broadly, the ED50 is the dose at which the effect has come halfway, by size or by number of responders. For the compound `Cc1ccc2cc(-c3n[nH]c4ccc(NC5CCNC5)cc34)[nH]c2c1` (stereo unspecified), the inhibition in vivo at 10 mg/kg in the data set on Mus musculus [1] is over 80%. The solubility entry in [2] is listed as “soluble”. Further, the inhibition in [3] was 0%; in the data set with Mus musculus [12], “Dose-dependent effect”; with Mus musculus [13] it was “BLD”. For the same compound, the residual activity in data set [4] is 14%; in data set [5] it was 107%; in data set [6], 44%; in data set [7], 18%; in data set [8], 0%; in data set [9], 86%. Besides, the figures for the residual activity in data set [10] and in data set [11] were 2% and 69%, respectively. Moreover, the ED50 in the data set with Mus musculus [12] stood at 2.1 mg/kg.

For `Cc1ccc2cc(-c3n[nH]c4ccc(NC5CCN(Cc6ccccc6)CC5)cc34)[nH]c2c1`, the inhibition in [3] was 3%; in data set [14], 45%. Further, the residual activity in data set [4] was 44%; in data set [5], 105%; in data set [6], 78%; in data set [7] it was 43%; in data set [8], -2%; in [15] it was 93%. Moreover, the residual activity in data set [9] was 81%; in data set [16] it was 127%; in [10] it was 0%; in data set [11], 86%.
